# Measurements published in ChEMBL document CHEMBL5303300, “EUbOPEN Chemogenomics Library - Multiplex” (2023).
# Values joined by “and” are separate entries in the source; they are usually repeats but may differ in a detail not shown here. Equal values may be shown once.
# Test system: HEK-293T
# Assay: Multiplex assay against HEK293T
# Assay type: toxicity, cell-based
# Details: human, number of replicates 2
# In short: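 With compound added, live cells were imaged on a CQ1 microscope at 37°C and 5% CO2; staining with Hoechst33342, BioTracker Green Microtubule Cytoskeleton Dye, MitoTracker Red and Annexin V Alexa Fluor 680 had been done at seeding. The CellPathfinder machine-learning gating scheme split cells into Hoechst high-intensity objects or normal cells, normal cells into healthy, pyknosed or fragmented nuclei, and pyknosed cells into mitotic or apoptotic. The tubulin, mitochondrial-mass and membrane-permeability phenotypes are per cents of healthy-nucleus cells.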
# [1] = 12 h, 1 µM, compound concentration 1 uM
# [2] = 12 h, 10 µM, compound concentration 10 uM
# [3] = 24 h, 1 µM, compound concentration 1 uM
# [4] = 24 h, 10 µM, compound concentration 10 uM
# [5] = 48 h, 1 µM, compound concentration 1 uM
# [6] = 48 h, 10 µM, compound concentration 10 uM
structure (smiles),measurement,setting,value
O=C1Nc2ccc(C(=O)c3ccco3)cc2C1=Cc1cc(Cl)c(O)c(Cl)c1 [GW406108X],Population Apoptotic (%),[1],52% and 54%
same,Population Fragmented Nuclei (%),[1],4% and 3%
same,Population Healthy Nuclei (%),[1],83% and 81%
same,Population Hoechst High Intensity Objects (%),[1],9%
same,Population Membrane Permeable-Phenotype (%),[1],2% and 1%
same,Population Mitochondria Different-Phenotype (%),[1],18% and 17%
same,Population Mitotic Cells (%),[1],47% and 45%
same,Population Normal (%),[1],90%
same,Population Pyknosed Nuclei (%),[1],11% and 14%
same,Population Tubulin-Different-Phenotype (%),[1],49% and 42%
same,Total Cell Count,[1],695 and 619
same,Population Apoptotic (%),[2],53% and 61%
same,Population Fragmented Nuclei (%),[2],4% and 3%
same,Population Healthy Nuclei (%),[2],82% and 85%
same,Population Hoechst High Intensity Objects (%),[2],7% and 9%
same,Population Membrane Permeable-Phenotype (%),[2],2% and 1%
same,Population Mitochondria Different-Phenotype (%),[2],19%
same,Population Mitotic Cells (%),[2],46% and 38%
same,Population Normal (%),[2],92% and 90%
same,Population Pyknosed Nuclei (%),[2],13% and 10%
same,Population Tubulin-Different-Phenotype (%),[2],67%
same,Total Cell Count,[2],686 and 661
same,Population Apoptotic (%),[3],55% and 53%
same,Population Fragmented Nuclei (%),[3],7%
same,Population Healthy Nuclei (%),[3],85% and 82%
same,Population Hoechst High Intensity Objects (%),[3],9%
same,Population Membrane Permeable-Phenotype (%),[3],2% and 1%
same,Population Mitochondria Different-Phenotype (%),[3],4% and 5%
same,Population Mitotic Cells (%),[3],44% and 46%
same,Population Normal (%),[3],90%
same,Population Pyknosed Nuclei (%),[3],7% and 9%
same,Population Tubulin-Different-Phenotype (%),[3],26% and 25%
same,Total Cell Count,[3],1089 and 967
same,Population Apoptotic (%),[4],46% and 59%
same,Population Fragmented Nuclei (%),[4],7% and 6%
same,Population Healthy Nuclei (%),[4],85% and 81%
same,Population Hoechst High Intensity Objects (%),[4],11% and 13%
same,Population Membrane Permeable-Phenotype (%),[4],3% and 2%
same,Population Mitochondria Different-Phenotype (%),[4],10% and 15%
same,Population Mitotic Cells (%),[4],53% and 40%
same,Population Normal (%),[4],88% and 86%
same,Population Pyknosed Nuclei (%),[4],7% and 11%
same,Population Tubulin-Different-Phenotype (%),[4],53%
same,Total Cell Count,[4],904 and 698
same,Population Apoptotic (%),[5],9% and 25%
same,Population Fragmented Nuclei (%),[5],15% and 13%
same,Population Healthy Nuclei (%),[5],81% and 82%
same,Population Hoechst High Intensity Objects (%),[5],10% and 11%
same,Population Membrane Permeable-Phenotype (%),[5],5% and 2%
same,Population Mitochondria Different-Phenotype (%),[5],0%
same,Population Mitotic Cells (%),[5],90% and 74%
same,Population Normal (%),[5],89% and 88%
same,Population Pyknosed Nuclei (%),[5],2% and 3%
same,Population Tubulin-Different-Phenotype (%),[5],13% and 12%
same,Total Cell Count,[5],2778 and 2175
same,Population Apoptotic (%),[6],34% and 50%
same,Population Fragmented Nuclei (%),[6],18% and 14%
same,Population Healthy Nuclei (%),[6],78% and 80%
same,Population Hoechst High Intensity Objects (%),[6],15% and 20%
same,Population Membrane Permeable-Phenotype (%),[6],4% and 1%
same,Population Mitochondria Different-Phenotype (%),[6],1% and 3%
same,Population Mitotic Cells (%),[6],65% and 50%
same,Population Normal (%),[6],84% and 79%
same,Population Pyknosed Nuclei (%),[6],3% and 5%
same,Population Tubulin-Different-Phenotype (%),[6],22% and 30%
same,Total Cell Count,[6],1684 and 1056
CS(=O)(=O)c1ccc(C(=O)Nc2cc(F)c(F)c(COc3cc(F)c(Br)cc3CN3CC[C@H](O)C3)c2)c(Cl)c1.O=CO,Population Apoptotic (%),[1],60% and 64%
same,Population Mitotic Cells (%),[1],39% and 35%
same,Population Normal (%),[1],90%
same,Total Cell Count,[1],610 and 577
same,Population Apoptotic (%),[2],90% and 72%
same,Population Mitotic Cells (%),[2],9% and 27%
same,Population Normal (%),[2],91% and 89%
same,Total Cell Count,[2],406 and 397
same,Population Apoptotic (%),[3],59% and 58%
same,Population Mitotic Cells (%),[3],40% and 41%
same,Population Normal (%),[3],91% and 92%
same,Total Cell Count,[3],921 and 854
same,Population Apoptotic (%),[4],91% and 78%
same,Population Mitotic Cells (%),[4],8%
same,Population Normal (%),[4],85% and 83%
same,Total Cell Count,[4],392 and 412
same,Population Apoptotic (%),[5],23% and 44%
same,Population Mitotic Cells (%),[5],76% and 55%
same,Population Normal (%),[5],90% and 89%
same,Total Cell Count,[5],2126 and 1643
same,Population Apoptotic (%),[6],90% and 83%
same,Population Mitotic Cells (%),[6],10% and 16%
same,Population Normal (%),[6],80% and 81%
same,Total Cell Count,[6],434 and 464
